From ChEMBL document CHEMBL1124617, “Approaches to isozyme-specific inhibitors. 16. A novel methyl-C5' covalent adduct of L-ethionine and beta,gamma-imido-ATP as a potent multisubstrate inhibitor of rat methionine adenosyltransferases” (J Med Chem, 1989)

What was measured:
Assay type in all cases: protein assay
[1] = biological target: T1, S-adenosylmethionine synthetase (MAT 1 and MAT 2) (Rattus norvegicus, UniProt P13444+P18298); test: Compound was tested for inhibition constant with kidney form of M-2 variants of Rat methionine adenosyltransferase when ATP was the variable substrate
Procedure, shortened: (§1)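 Rat M-2 (normal tissue) isozyme. With methionine as the variable substrate, MgATP was fixed at 2 mM. With MgATP as the variable substrate, methionine was fixed at 60 µM. The MgATP KM was 0.14 mM. Ki values come from kinetic analysis of inhibition against each substrate.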

[2] = biological target: T1, S-adenosylmethionine synthetase (MAT 1 and MAT 2); test: Compound was tested for inhibition constant with kidney form of M-T variants of Rat methionine adenosyltransferase when ATP was the variable substrate
[3] = biological target: T1, S-adenosylmethionine synthetase (MAT 1 and MAT 2); test: Compound was tested for inhibition constant with kidney form of M-2 variants of Rat methionine adenosyltransferase when Methionine was the variable substrate; procedure, shortened: as §1
[4] = biological target: T1, S-adenosylmethionine synthetase (MAT 1 and MAT 2); test: Compound was tested for inhibition constant with kidney form of M-T variants of Rat methionine adenosyltransferase when Methionine was the variable substrate

SMILES	Ki [1] [µM]	Ki [2] [µM]	Ki [3] [µM]	Ki [4] [µM]
Nc1ncnc2c1ncn2[C@@H]1O[C@H]([C@H](CSCCC(N)C(=O)O)OP(=O)(O)OP(=O)(O)NP(=O)(O)O)[C@@H](O)[C@H]1O (some centres not stated)	0.13	0.21	0.65	0.67
Nc1ncnc2c1ncn2[C@@H]1O[C@H]([C@@H](CCSCCC(N)C(=O)O)OP(=O)(O)OP(=O)(O)NP(=O)(O)O)[C@@H](O)[C@H]1O (some centres not stated)	0.11	0.16	2.1	1.1
Nc1ncnc2c1ncn2[C@@H]1O[C@H]([C@H](CCSCCC(N)C(=O)O)OP(=O)(O)OP(=O)(O)NP(=O)(O)O)[C@@H](O)[C@H]1O (some centres not stated)	0.27	0.41	5.4	2.7
